Experimental data from ChEMBL document CHEMBL4190262, “Tuning of β-glucosidase and α-galactosidase inhibition by generation and in situ screening of a library of pyrrolidine-triazole hybrid molecules” (Eur J Med Chem, 2017).

Experiments:
Alpha-galactosidase = Alpha-galactosidase (Coffea arabica, UniProt Q42656); test: Inhibition of coffee beans alpha-galactosidase using p-nitrophenyl glycopyranoside preincubated for 5 mins followed by substrate addition measured after 20 mins by visible absorption spectroscopic method
Chain of Alpha-galactosidase (Q42656 whole entry): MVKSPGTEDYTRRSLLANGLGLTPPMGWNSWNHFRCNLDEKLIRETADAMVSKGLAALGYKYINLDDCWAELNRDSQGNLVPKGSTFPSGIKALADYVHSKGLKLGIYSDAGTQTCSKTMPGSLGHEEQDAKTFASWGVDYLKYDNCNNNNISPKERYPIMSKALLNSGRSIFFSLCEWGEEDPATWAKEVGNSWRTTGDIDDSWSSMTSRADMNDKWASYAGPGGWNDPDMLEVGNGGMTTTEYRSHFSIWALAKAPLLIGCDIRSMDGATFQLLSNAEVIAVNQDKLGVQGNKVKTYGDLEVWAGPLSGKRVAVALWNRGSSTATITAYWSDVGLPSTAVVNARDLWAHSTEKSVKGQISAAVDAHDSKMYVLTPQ
Outline: (§1)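 IC50 determined only for compounds giving ≥80% inhibition at 1 mM, read from plots of % inhibition versus inhibitor concentration. p-Nitrophenyl glycopyranoside substrate (10 mM solution) at the enzyme's optimal pH, with 0.01–0.5 units/mL enzyme. 5 min rt preincubation with enzyme, then 20 min at 37 °C. Borate stop (pH 9.8), absorbance at 405 nm. Duplicates averaged.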

Prunus dulcis [1] = test: Inhibition of almond beta-glucosidase at 1 mM using p-nitrophenyl glycopyranoside preincubated for 5 mins followed by substrate addition measured after 20 mins by visible absorption spectroscopic method relative to control
Outline: (§2)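 Test compound at 1 mM in well. Mix: 0.01–0.5 units/mL enzyme plus 10 mM p-nitrophenyl glycopyranoside (aqueous solution), buffered to the enzyme's optimal pH. Enzyme and inhibitor preincubated 5 min at rt. Substrate then added and incubated 20 min at 37 °C. Stopped with sodium borate (pH 9.8). p-Nitrophenolate read at 405 nm. Duplicates averaged.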

[2] = target: Alpha-galactosidase (Coffea arabica) (UniProt Q42656); test: Inhibition of coffee beans alpha-galactosidase at 50 uM using p-nitrophenyl glycopyranoside preincubated for 5 mins followed by substrate addition measured after 20 mins by visible absorption spectroscopic method relative to control
Chain of Alpha-galactosidase (Coffea arabica) (Q42656 16-378 limits assumed): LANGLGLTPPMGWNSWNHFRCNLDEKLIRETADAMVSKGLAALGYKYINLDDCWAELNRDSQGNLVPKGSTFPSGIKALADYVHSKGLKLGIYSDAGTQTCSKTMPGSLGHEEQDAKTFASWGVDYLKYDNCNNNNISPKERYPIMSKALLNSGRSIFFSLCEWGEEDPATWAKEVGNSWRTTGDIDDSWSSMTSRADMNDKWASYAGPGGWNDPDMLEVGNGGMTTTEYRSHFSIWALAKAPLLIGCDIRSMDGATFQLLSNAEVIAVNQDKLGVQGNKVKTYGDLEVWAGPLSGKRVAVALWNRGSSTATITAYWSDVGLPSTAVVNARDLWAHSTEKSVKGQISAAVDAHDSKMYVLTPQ
Outline: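 Crude triazoles from in situ CuAAC (ascorbate/CuSO4, 24 h rt, water-diluted) were screened at 50 μM per well, assuming full conversion. Enzyme was coffee bean α-galactosidase at pH 6, 37 °C, with p-nitrophenyl glycoside substrate and 405 nm read-out. Blanks of CuSO4, ascorbate and each alkyne were run.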

[3] = Inhibition of bovine liver beta-glucosidase using p-nitrophenyl glycopyranoside preincubated for 5 mins followed by substrate addition measured after 20 mins by visible absorption spectroscopic method; design: species or system Bos taurus; outline: as §1
[4] = target: T1, Lysosomal acid glucosylceramidase (Homo sapiens, UniProt P04062); test: Inhibition of human lysosomal beta-glucocerebrosidase using 4-methylumbelliferyl-beta-D-glucopyranoside as substrate preincubated for 45 mins followed by substrate addition measured after 30 mins by fluorescence spectroscopic method
T1 sequence (P04062 whole entry): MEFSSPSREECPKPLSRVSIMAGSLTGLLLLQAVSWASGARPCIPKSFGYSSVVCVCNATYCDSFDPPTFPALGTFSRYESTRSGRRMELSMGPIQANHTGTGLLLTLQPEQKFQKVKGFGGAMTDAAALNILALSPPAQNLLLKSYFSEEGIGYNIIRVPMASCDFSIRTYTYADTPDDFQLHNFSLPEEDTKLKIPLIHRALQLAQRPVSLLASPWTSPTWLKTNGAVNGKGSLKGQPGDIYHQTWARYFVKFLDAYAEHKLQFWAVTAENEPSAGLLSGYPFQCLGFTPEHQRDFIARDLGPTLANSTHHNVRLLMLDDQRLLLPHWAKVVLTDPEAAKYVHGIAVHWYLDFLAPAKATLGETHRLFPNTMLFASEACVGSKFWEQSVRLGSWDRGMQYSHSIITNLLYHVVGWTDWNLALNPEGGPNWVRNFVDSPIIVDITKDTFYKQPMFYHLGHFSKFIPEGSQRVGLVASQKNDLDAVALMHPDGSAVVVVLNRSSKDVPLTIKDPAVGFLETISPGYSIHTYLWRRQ
Outline: (§3)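 Enzyme in 100 mM McIlvaine buffer pH 5.2 with 0.25% sodium taurocholate and 0.1% Triton X-100, with inhibitor. Preincubated at 0 °C for 45 min, then started with 3 mM 4-methylumbelliferyl glycoside substrate solution and incubated 30 min at 37 °C. Stopped with 400 mM glycine-NaOH pH 10.6. 4-Methylumbelliferone fluorescence read at ex 362/em 450 nm.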

Alpha-galactosidase A = target: T2, Alpha-galactosidase A (Homo sapiens, UniProt P06280); test: Inhibition of human lysosomal alpha-galactosidase A using 4-methylumbelliferyl-alpha-D-galactopyranoside as substrate preincubated for 45 mins followed by substrate addition measured after 30 mins by fluorescence spectroscopic method; outline: as §3
T2 sequence (P06280 whole entry): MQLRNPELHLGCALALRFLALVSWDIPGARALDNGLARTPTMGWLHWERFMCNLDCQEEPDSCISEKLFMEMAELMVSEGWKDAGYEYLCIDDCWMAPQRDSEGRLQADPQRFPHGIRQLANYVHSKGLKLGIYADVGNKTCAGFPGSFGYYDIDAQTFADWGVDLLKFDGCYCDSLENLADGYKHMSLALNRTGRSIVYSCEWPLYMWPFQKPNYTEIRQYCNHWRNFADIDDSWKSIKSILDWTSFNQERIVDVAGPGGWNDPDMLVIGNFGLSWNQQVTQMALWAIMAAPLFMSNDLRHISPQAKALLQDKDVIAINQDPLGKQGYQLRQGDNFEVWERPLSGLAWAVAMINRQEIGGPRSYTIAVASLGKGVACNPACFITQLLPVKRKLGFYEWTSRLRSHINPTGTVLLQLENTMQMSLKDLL

Beta-galactosidase = target: T3, Beta-galactosidase (Bos taurus, UniProt Q58D55); test: Inhibition of bovine liver beta-galactosidase using p-nitrophenyl glycopyranoside preincubated for 5 mins followed by substrate addition measured after 20 mins by visible absorption spectroscopic method; outline: as §1
T3 sequence (Q58D55 whole entry): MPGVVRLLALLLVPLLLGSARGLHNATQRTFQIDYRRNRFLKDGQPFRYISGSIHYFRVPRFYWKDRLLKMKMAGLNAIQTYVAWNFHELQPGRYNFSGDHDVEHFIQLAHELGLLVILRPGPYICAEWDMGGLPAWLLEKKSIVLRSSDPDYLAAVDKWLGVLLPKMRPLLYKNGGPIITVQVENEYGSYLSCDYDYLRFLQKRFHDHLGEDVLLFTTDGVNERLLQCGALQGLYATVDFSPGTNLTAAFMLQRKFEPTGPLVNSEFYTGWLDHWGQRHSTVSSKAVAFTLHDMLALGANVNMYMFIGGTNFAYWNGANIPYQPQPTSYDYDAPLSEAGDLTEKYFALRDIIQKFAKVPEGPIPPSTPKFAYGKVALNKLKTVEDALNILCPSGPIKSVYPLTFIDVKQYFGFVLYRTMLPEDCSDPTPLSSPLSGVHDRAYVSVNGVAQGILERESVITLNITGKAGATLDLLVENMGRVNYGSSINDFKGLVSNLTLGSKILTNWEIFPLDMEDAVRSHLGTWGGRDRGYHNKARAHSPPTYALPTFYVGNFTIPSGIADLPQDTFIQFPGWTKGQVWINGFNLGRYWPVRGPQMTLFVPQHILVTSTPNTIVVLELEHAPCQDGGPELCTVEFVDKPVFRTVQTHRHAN

[5] = Selectivity ratio of IC50 for human lysosomal alpha-galactosidase A to IC50 for coffee beans alpha-galactosidase
[6] = target: Alpha-galactosidase (Coffea arabica) (UniProt Q42656); test: Inhibition of coffee beans alpha-galactosidase at 1 mM using p-nitrophenyl glycopyranoside preincubated for 5 mins followed by substrate addition measured after 20 mins by visible absorption spectroscopic method relative to control; outline: as §2
[7] = Inhibition of almond beta-glucosidase using p-nitrophenyl glycopyranoside preincubated for 5 mins followed by substrate addition measured after 20 mins by visible absorption spectroscopic method; design: species or system Prunus dulcis; outline: as §1
Prunus dulcis [8] = test: Inhibition of almond beta-glucosidase at 10 uM using p-nitrophenyl glycopyranoside preincubated for 5 mins followed by substrate addition measured after 20 mins by visible absorption spectroscopic method relative to control
Outline: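 Crude click-reaction products screened in situ. Azide (final 15 mM) was reacted with each alkyne using sodium ascorbate/CuSO4 in tBuOH–H2O for 24 h at rt, then diluted with water. Tested at 10 μM per well, assuming quantitative conversion, against almond β-glucosidase at pH 5, 37 °C. p-Nitrophenyl glycoside read-out at 405 nm.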

Bos taurus = species: Bos taurus; test: Inhibition of bovine liver beta-glucosidase at 1 mM using p-nitrophenyl glycopyranoside preincubated for 5 mins followed by substrate addition measured after 20 mins by visible absorption spectroscopic method relative to control; outline: as §2
[9] = target: T4, Alpha-galactosidase A (Homo sapiens) (UniProt P06280); test: Inhibition of human lysosomal alpha-galactosidase A at 1 mM using 4-methylumbelliferyl-alpha-D-galactopyranoside as substrate preincubated for 45 mins followed by substrate addition measured after 30 mins by fluorescence spectroscopic method relative to control; outline: as §3
T4 sequence (whole entry): T2 sequence (P06280 whole entry)

| IC50 (Alpha-galactosidase) | inhibition (Prunus dulcis [1]) | inhibition [2] | IC50 [3] | IC50 [4] | IC50 (Alpha-galactosidase A) | IC50 (Beta-galactosidase) | Ratio IC50 [5] | inhibition [6] | IC50 [7] | inhibition (Prunus dulcis [8]) | inhibition (Bos taurus) | inhibition [9] | SMILES |
| --- | --- | --- | --- | --- | --- | --- | --- | --- | --- | --- | --- | --- | --- |
| 13 µM | < 50% | 67% | 887 µM | 31 µM | 185 µM | 338 µM | 10 | – | – | – | – | – | COc1ccc(-c2cn(C[C@H]3NC[C@@H](O)[C@H]3O)nn2)cc1 |
| 14 µM | < 50% | 66% | 888 µM | 187 µM | 159 µM | 268 µM | 10 | – | – | – | – | – | OCc1ccc(-c2cn(C[C@H]3NC[C@@H](O)[C@H]3O)nn2)cc1 |
| – | – | – | – | 19 µM | – | 151 µM | – | < 50% | 7 µM | 65% | < 50% | < 50% | C[Si](C)(C)Cc1cn(C[C@@H]2NC[C@@H](O)[C@H]2O)nn1 |
